High-throughput results deposited in PubChem by several laboratories.
TNAP inh no acc: TNAP (human) inhibition, acceptor-free conditions; inhibition, % at 20 µM; actives 0.26% (n = 200,000); purified TNAP, CDP-star luminescence, 30 min; P05186;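 active = tissue-nonspecific alkaline phosphatase inhibition above about 50% at 20 µM in the single-dose screen, limit read from the data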
Target sequence (P05186 whole entry, looked up): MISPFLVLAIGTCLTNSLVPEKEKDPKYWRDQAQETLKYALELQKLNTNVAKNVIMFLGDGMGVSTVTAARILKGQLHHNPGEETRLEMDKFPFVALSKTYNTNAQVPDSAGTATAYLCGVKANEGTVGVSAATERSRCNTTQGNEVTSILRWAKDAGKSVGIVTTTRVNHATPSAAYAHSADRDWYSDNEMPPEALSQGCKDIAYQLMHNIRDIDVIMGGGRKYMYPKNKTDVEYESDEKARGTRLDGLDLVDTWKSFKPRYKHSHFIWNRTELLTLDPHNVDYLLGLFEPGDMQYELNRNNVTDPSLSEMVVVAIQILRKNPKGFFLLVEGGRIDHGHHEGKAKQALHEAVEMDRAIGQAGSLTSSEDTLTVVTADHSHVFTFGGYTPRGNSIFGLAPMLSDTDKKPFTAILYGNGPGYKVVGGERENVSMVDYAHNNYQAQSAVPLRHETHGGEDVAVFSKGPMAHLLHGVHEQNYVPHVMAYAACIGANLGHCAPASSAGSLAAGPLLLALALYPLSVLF
TNAP act hiacc: activators of human TNAP at high phosphate acceptor concentration. 200,000 tested, under 10 active. activation factor at 20 µM. P05186. purified TNAP, CDP-star luminescence, 1 M DEA, 30 min; stronger effect = higher value; 0 = EDTA background, 1 = DMSO-only activity;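 active = activation factor at least 2 at 20 µM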
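Control set: EDTA negative control, DMSO positive control / Assay system: human TNAP / Quantity: TNAP 1/800 final / Evaluation: TNAP activation factor scaled between EDTA and DMSO control wells / Measured by: luminescent substrate turnover signal / Compound dosing: one dose, 20 µM / Times: 30 min enzyme reaction at room temperature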
ABCB6 inh 2: human ABCB6 transporter inhibition; fluorescence ratio to DMSO, % at 10 µM; K562-ABCB6 porphyrin accumulation, flow cytometry, 1 h; stronger effect = lower value; Q9NP58; actives 0.19% (n = 360,000); AID 602162;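 active = fluorescence ratio to DMSO below 75%, the collection mean minus 3 SD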;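 also: signal is porphyrin accumulated inside mitochondria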
CHT allo act: allosteric activators of human choline transporter CHT; B-score at 10 µM; Q9GZV3; actives 0.49% (n = 310,000); AID 488977; CHT-expressing cells, membrane potential dye, choline EC20; stronger effect = higher value; LV-AA mutant CHT in HEK293 cells;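 active = initial fluorescence not abnormally high and integrated response B-score, plate-corrected, over 3 SD above library mean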
CHT inh: inhibitors of human choline transporter CHT; CHT-expressing cells, membrane potential dye, choline response; stronger effect = lower value; actives 0.86% (n = 310,000); B-score at 10 µM; Q9GZV3;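 active = B-score over 3 SD under the library average, and starting fluorescence ratio not unusually high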;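 also: choline stimulus applied at its EC90 after an EC20 pre-addition; B-score computed on integrated fluorescence ratio after choline addition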
TNAP inh hiacc: TNAP (human) inhibition, high acceptor; purified TNAP, CDP-star luminescence, 1 M DEA; inhibition, % at 20 µM; actives 0.03% (n = 200,000);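 active = over 50% inhibition of tissue-nonspecific alkaline phosphatase at 20 µM in the single-dose screen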
CHT inh conf: confirmation of human choline transporter CHT inhibitors. shares compounds with CHT inh. CHT-expressing cells, choline membrane potential dye; LV-to-AA substituted CHT, HEK293 cells. CHT activity remaining % of control (stronger effect = lower value), % at 10 µM. actives 70% (n = 2,400);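 active = choline transporter activity left, mean of duplicates at 10 µM, below buffer-only control mean minus 3 SD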;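 also: depolarization triggered by choline at its EC90 following an EC20 pre-addition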
HEK293 CHT ctr: counter-screen for CHT inhibitors: effect in parental HEK293 cells; membrane potential ratio readout (active if shifted either direction beyond buffer ±3SD; no single direction) at 10 µM; membrane potential dye, choline response; active = decrease or increase beyond buffer ±3SD; shares compounds with CHT inh; actives 4% (n = 2,400);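 also: parental cells lack the transporter so any hit is non-specific; ratio is peak minus trough fluorescence over baseline after EC90 choline challenge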
Numbers stand for hits; n = inactive; x = not tested or not shown. In the library only some 1.4% were active in any assay of this set; here they are far more common.

SMILES	TNAP inh no acc	TNAP act hiacc	ABCB6 inh 2	CHT allo act	CHT inh	TNAP inh hiacc	CHT inh conf	HEK293 CHT ctr
COc1cc(/C=C2\SC(=Nc3ccccc3OC)NC2=O)ccc1O	x	x	n	n	-5.4	x	n	n
CC1CCC2(CC1)NC(=O)N(Cc1cccc(C(F)(F)F)c1)C2=O (configuration not stated)	n	n	n	n	n	n	x	x
CS(=O)(=O)c1ncc(Cl)c(C(=O)Nc2ccc(OC(F)F)cc2)n1	x	x	n	n	-6.46	x	50.1%	n
CN1CCN(S(=O)(=O)c2cc([N+](=O)[O-])ccc2Cl)CC1	n	n	n	n	n	n	x	x
O=C(CN1C(=O)NC2(CCc3ccccc32)C1=O)NCc1ccc(F)cc1 (configuration not stated)	x	x	n	x	x	x	x	x
O=C(Nc1nnc(C(F)(F)F)s1)C1COc2ccccc2O1 (configuration not stated)	n	n	n	n	-5.4	n	49%	n
Cn1cccc1C(=O)C(=O)Nc1ccccc1	n	n	n	n	n	n	x	x
O=C(c1ccco1)N1CCC(c2nc(-c3ccccc3Cl)no2)CC1	n	n	n	n	-5.7	n	n	n
CC(NC(=O)Cn1nc(-c2ccccc2)c2ccccc2c1=O)c1ccccc1 (configuration not stated)	n	n	n	n	-5.2	n	69%	n
O=C(Cc1ccccc1)c1ccc(O)cc1O	x	x	n	x	x	x	x	x
CC(C)(C)c1ccc(C(=O)N2CCC(=O)N(C(CO)Cc3ccccc3)CC2)cc1 (configuration not stated)	n	n	n	n	n	n	x	x
Cc1ccc(C(=O)Oc2ccccc2N2C(=O)C3C4CCC(C4)C3C2=O)cc1 (configuration not stated)	n	n	n	n	n	n	x	x
Cc1ccccc1OCCC(=O)Nc1ccc2c(C)cc(=O)oc2c1	x	x	n	n	n	x	x	x
COC(=O)C1C2CC(=O)C(C2)C1C(=O)OC (configuration not stated)	x	x	n	x	x	x	x	x
CN1/C(=C/C(=O)c2nc(S(C)(=O)=O)ncc2Cl)C(C)(C)c2ccccc21	n	n	n	n	-11.1	n	54.2%	n
O=C(N/N=C/c1cccnc1)c1cc(-c2ccccc2)nc2ccccc12	x	x	n	n	n	x	x	x
CC(C)(C)NCC(O)c1cc(O)cc(O)c1 (configuration not stated)	n	n	n	n	-5.88	n	44.5%	n
CCC(C)(C)NC(=O)C(c1ccccn1)N(C(=O)c1csnn1)c1ccc(C)cc1 (configuration not stated)	n	n	n	n	-5.2	n	n	n
CSC1=C(C#N)C(c2ccccc2)C(C(C)=O)=C(C)N1 (configuration not stated)	n	n	n	n	n	n	x	x
CCN(CC)S(=O)(=O)c1cccc(NC(=O)CCSc2ccc(Cl)cc2)c1	n	n	n	n	n	n	x	x
Cc1ccc(S(=O)(=O)N(C)CC(=O)OCC(=O)NC(c2ccccc2)c2ccccc2)cc1	n	n	n	n	n	n	x	x
Cc1cc(NCCCN2CCOCC2)n2ncc(-c3ccc(Cl)cc3)c2n1	n	n	n	n	n	n	x	x
COc1ccc(CNC(=O)C(C)Cc2ccccc2)cc1O (configuration not stated)	n	n	n	n	n	n	x	x
O=C(NC1CCCCCCC1)c1ccc(S(=O)(=O)N2CCCC2)cc1	n	n	n	n	-11	n	44%	n
COc1ccc(-n2cccc2/C=C2\C(=N)N3N=C(C(C)C)SC3=NC2=O)cc1	n	n	n	n	-6.1	n	n	n
SMILES	TNAP inh no acc	TNAP act hiacc	ABCB6 inh 2	CHT allo act	CHT inh	TNAP inh hiacc	CHT inh conf	HEK293 CHT ctr
Cc1cc(NCCCn2ccnc2)n2ncc(-c3ccc(Cl)cc3)c2n1	n	n	n	n	-5.4	n	61%	n
COc1cc(OC)cc(C(=O)N2CCC(N3CCCCCC3)CC2)c1	n	n	n	n	n	n	x	x
Cc1nn(C)c(C)c1CN(C)S(=O)(=O)c1ccc2ccccc2c1	n	n	n	n	-5.1	n	51%	n
COC(=O)C1=C(C)N(Cc2ccccc2)C(=NCc2ccc(OC)cc2)N[C@H]1c1ccccc1	x	x	n	x	x	x	x	x
CCCCCC(=O)c1ccc(O)cc1O	n	n	n	n	-6.1	n	55%	n
CC1CCN(CC(=O)Nc2ccc(Br)cc2[N+](=O)[O-])CC1	n	n	n	n	n	n	x	x
CCNC(=O)C1(C)CCCN(Cc2ccc3ccccc3c2Br)C1 (configuration not stated)	x	x	n	x	x	x	x	x
CC(NC(=O)COc1ccccc1)C(=O)NCc1ccccc1Cl (configuration not stated)	x	x	n	x	x	x	x	x
O=C(CC[C@H]1O[C@@H](n2ccc(=O)[nH]c2=O)[C@H](O)[C@@H]1O)NCCCc1ccccc1	x	x	n	x	x	x	x	x
CC1(C)CC(=O)C2=C(C1)c1c(ccc3ccccc13)NC2c1ccc(Br)o1 (configuration not stated)	n	n	n	n	n	n	x	x
CCOC(=O)c1cc(NC(=O)CNCC(c2ccccc2)N(C)C)cc(C(=O)OCC)c1 (configuration not stated)	x	x	n	n	-6.8	x	33%	2.2
Cc1ccc(C(=O)C[n+]2cc(Br)cc(Br)c2)cc1	x	x	n	n	-13	x	21%	n
CCC(C(=O)NCc1ccccc1OC)c1ccccc1 (configuration not stated)	n	n	n	n	n	n	n	n
COc1cc(C(C(=O)NCc2ccccc2)N(C(=O)c2snc(C(N)=O)c2N)C2CCCC2)cc(OC)c1OC (configuration not stated)	x	x	n	n	n	x	x	x
O=C(Nc1ccc(S(=O)(=O)N2CCCC2)cc1)c1ccc(F)cc1	x	x	n	x	x	x	x	x
CCC(C(=O)Nc1ccc(OC)c(Cl)c1)c1ccccc1 (configuration not stated)	n	n	n	n	-6.6	n	n	n
O=C(CSc1cccc(C(F)(F)F)c1)NCc1ccccc1	n	n	n	n	-5.8	n	n	n
CC(C)(C)OC(=O)NCCCCCc1nnc(SCC(N)=O)o1	n	n	n	n	-6.3	n	n	n
c1ccc2[nH]c(CSc3nc4ccccc4s3)nc2c1	n	n	n	n	-6	n	n	n
O=[N+]([O-])c1ccc(N2CCN(c3ccccn3)CC2)c(Cl)c1	x	x	n	n	n	x	x	x
Cc1cc2[nH]c3ccccc3c2c(C)n1	n	n	n	n	-7.3	n	34%	n
Cc1ccc(CNc2ncc(-c3ccccc3)n2C)o1	n	n	n	n	-5.1	n	34%	n
CCN(CC)S(=O)(=O)c1cc(C(=O)Nc2nncs2)c(Cl)cc1Cl	n	n	n	n	-9.5	n	50%	n
CCc1cccc2c(C(=O)CSc3nnc(C4CC4)o3)c[nH]c12	x	x	n	x	x	x	x	x
O=c1c(O)c(-c2ccccc2)oc2cc(O)cc(O)c12	x	x	n	x	x	x	x	x
